According to ChEMBL document CHEMBL4828745, “Discovery and Structure-Activity Relationships of Quinazolinone-2-carboxamide Derivatives as Novel Orally Efficacious Antimalarials” (J Med Chem, 2021):
Values after ≈ are worked out from the molar mass of the structure shown.

Tests used:
Plasmodium falciparum [1] = assay: Antiplasmodial activity against Plasmodium falciparum 3D7 infected in human erythrocyte assessed as intraerythrocytic growth inhibition incubated for 72 hrs by DAPI-staining based imaging analysis; assay type: functional, organism-based; conditions: 3D7, 72 h
Summary of the method: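 P. falciparum 3D7 cultured in RPMI1640 with hypoxanthine, HEPES, 2.5 mg/mL AlbuMAX II and 5% human serum. Sorbitol-synchronized rings exposed 72 h at 37 °C under 5% CO2/5% O2, then DAPI-stained with saponin/Triton X-100 for 8 h in the dark. High-content imaging with spot detection. Duplicate points. Reference antimalarials run in each assay.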

[2] = Cytotoxicity against human HEK293 cells assessed as cell viability incubated for 72 hrs by Alamar blue assay; assay type: cell-based
Summary of the method: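 HEK293 cells handled with the same incubation, compound addition and timing as the 72 h parasite assay. Alamar Blue, diluted in growth medium, was incubated 4 h at 37 °C/5% CO2, then 20 h at room temperature before plate read.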

[3] = Apparent permeability of the compound from apical to basolateral side in human Caco-2 cells at 20 uM measured after 120 mins by LC-MS analysis; assay type: ADME, cell-based
Summary of the method: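 Caco-2 monolayers, apical-to-basolateral direction, in pH 7.4 HBSS with 20 mM HEPES on both sides. Donor at nominal 20 μM, 0.1% DMSO final. Flux followed over 120 min. Quantified by LC-MS with mass balance to derive Papp.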

[4] = Intrinsic clearance in mouse liver microsomes at […] by LC-MS/MS analysis; assay type: ADME, Microsome
Summary of the method: (§1)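 Liver microsomes (human, mouse or rat) at 0.4 mg/mL protein, 37 °C, with an NADPH-regenerating system. Compound at 0.25 or 0.5 μM. Acetonitrile/diazepam quench, LC-MS quantitation. CLint from the first-order degradation rate constant.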

[5] = Intrinsic clearance in rat liver microsomes at […] by LC-MS/MS analysis; assay type: ADME, Microsome; summary of the method: as §1
[6] = Kinetic solubility of the compound in pH 6.5 phosphate buffer by nephelometry; assay type: physicochemical; conditions: read-out: Kinetic_solubility
Summary of the method: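 DMSO stock spiked into pH 6.5 phosphate buffer (1% DMSO final). After 30 min, solubility range estimated by nephelometry.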

[7] = Intrinsic clearance in human liver microsomes at […] by LC-MS/MS analysis; assay type: ADME, Microsome; summary of the method: as §1
Plasmodium falciparum [8] = assay: Antimalarial activity against Plasmodium falciparum Dd2 harbouring Pf-crt, Pf-mdrl,Pf-dhfr, Pf-dhps mutated loci assessed as inhibition of parasite growth incubated for […] by [3H]hypoxanthine incorporation assay based liquid scintillation counting method; assay type: functional, organism-based
Summary of the method: (§2)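 Drug-resistant laboratory P. falciparum strains were compared against the sensitive strain NF54. Growth inhibition was read by a modified [3H]hypoxanthine incorporation assay over 72 h. IC50 is the mean of two independent biological replicates. Chloroquine and artesunate served as controls.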

Plasmodium falciparum [9] = assay: Antimalarial activity against Plasmodium falciparum TM90C2b harbouring Pf-crt, Pf-mdrl,Pfd-hfr, Pf-cytbQ0 mutated loci assessed as inhibition of parasite growth incubated for […] by [3H]hypoxanthine incorporation assay based liquid scintillation counting method; assay type: functional, organism-based; summary of the method: as §2
Plasmodium falciparum [10] = assay: Antimalarial activity against Plasmodium falciparum Cam3.1 harbouring Pf-crt, Pf-mdrl,Pf-dhfr, Pf-dhps, pf-kelch13 mutated loci assessed as inhibition of parasite growth incubated for […] by [3H]hypoxanthine incorporation assay based liquid scintillation counting method; assay type: functional, organism-based; summary of the method: as §2
Plasmodium falciparum [11] = assay: Antimalarial activity against Plasmodium falciparum NF54 assessed as inhibition of parasite growth incubated for 72 hrs by [3H]hypoxanthine incorporation assay based liquid scintillation counting method
Plasmodium falciparum [12] = assay: Antimalarial activity against Plasmodium falciparum K1 harbouring Pf-crt, Pf-mdrl,Pf-dhfr, Pf-dhps mutated loci assessed as inhibition of parasite growth incubated for […] by [3H]hypoxanthine incorporation assay based liquid scintillation counting method; assay type: functional, organism-based; summary of the method: as §2
Plasmodium falciparum [13] = assay: Antimalarial activity against Plasmodium falciparum 7G8 harbouring Pf-crt, Pf-mdrl,Pf-dhfr, Pf-dhps mutated loci assessed as inhibition of parasite growth incubated for […] by [3H]hypoxanthine incorporation assay based liquid scintillation counting method; assay type: functional, organism-based; summary of the method: as §2

SMILES | IC50 (Plasmodium falciparum [1]) [µM] | CC50 at 72 h [2] [µM] | further results
O=C(O)c1ccc(CCOc2c(F)ccc3nc(C(=O)NCc4cccc(C5CC5)c4)[nH]c(=O)c23)cc1 | 4.76 | > 20 | 
CC(C)c1cccc(CNC(=O)c2nc3ccc(F)c(OCCc4ccc(C(=O)O)cc4)c3c(=O)[nH]2)c1 | 1.16 | > 20 | 
CCc1ccccc1CNC(=O)c1nc2ccc(F)c(OCCc3ccc(C(=O)O)cc3)c2c(=O)[nH]1 | > 20 | > 20 | 
CCc1cccc(CNC(=O)c2nc3cccc(COc4ccc(CC(=O)O)cc4)c3c(=O)[nH]2)c1 | > 20 | > 20 | 
CCc1cccc(CNC(=O)c2nc3cccc(CN(C)Cc4ccc(C(=O)O)cc4)c3c(=O)[nH]2)c1 | 1.15 | > 20 | 
CCc1cccc(CN(C)C(=O)c2nc3ccc(F)c(OCCc4ccc(C(=O)O)cc4)c3c(=O)[nH]2)c1 | > 20 | > 20 | 
CCc1cccc(NC(=O)c2nc3ccc(F)c(OCCc4ccc(C(=O)O)cc4)c3c(=O)[nH]2)c1 | 3.19 | > 20 | 
CCc1cccc(CNC(=O)c2nc3cccc(COCc4cccc(C(=O)O)c4)c3c(=O)[nH]2)c1 | 1.58 | > 20 | 
CCNC(=O)c1ccc(CCOc2c(F)ccc3nc(C(=O)NCc4cccc(CC)c4)[nH]c(=O)c23)cc1 | > 20 | > 20 | 
CCc1cccc(CNC(=O)c2nc3ccc(F)c(OCCc4ccc(C(=O)O)cc4)c3c(=O)[nH]2)c1 | 0.42 | > 20 | Papp A→B at 2 h, 20 µM [3]: 44 ×10⁻⁶ cm/s; CLH [4]: 69 uL/ml.millig; CLH [5]: 485 uL/ml.millig; solubility kinetic [6]: 12.5 µg/mL (≈ 25.5 µM)
O=C(O)c1ccc(CCOc2c(F)ccc3nc(C(=O)NCc4ccccc4)[nH]c(=O)c23)cc1 | 3.67 | > 20 | CLH [7]: 7 uL/ml.millig; Papp A→B at 2 h, 20 µM [3]: 16 ×10⁻⁶ cm/s; CLH [4]: 12 uL/ml.millig; CLH [5]: 123 uL/ml.millig; solubility kinetic [6]: 6.3 µg/mL (≈ 13.7 µM)
CCc1cccc(CNC(=O)c2nc3ccc(F)c(OCCc4ccc(C(N)=O)cc4)c3c(=O)[nH]2)c1 | > 20 | > 20 | 
O=C(O)c1ccc(CCOc2c(F)ccc3nc(C(=O)NCc4cccc(OCC5CC5)c4)[nH]c(=O)c23)cc1 | 1.67 | > 20 | 
CCc1cccc(CNC(=O)c2nc3ccc(F)c(COc4ccc(CC(=O)O)cc4)c3c(=O)[nH]2)c1 | > 20 | > 20 | 
COc1cc(CNC(=O)c2nc3ccc(F)c(OCCc4ccc(C(=O)O)cc4)c3c(=O)[nH]2)ccc1F | 1.9 | > 20 | 
CCc1cncc(CNC(=O)c2nc3cccc(COCc4ccc(C(=O)O)cc4)c3c(=O)[nH]2)c1 | 0.55 | > 20 | CLH [7]: 13 uL/ml.millig; CLH [5]: 78 uL/ml.millig; solubility kinetic [6]: 1.6 µg/mL (≈ 3.39 µM)
COc1cccc(CNC(=O)c2nc3ccc(F)c(OCCc4ccccc4)c3c(=O)[nH]2)c1 | > 20 | > 20 | 
CCc1cccc(CNC(=O)c2nc3c(Cl)ccc(COCc4ccc(C(=O)O)cc4)c3c(=O)[nH]2)c1 | 0.16 | > 20 | 
Cc1cc(CNC(=O)c2nc3ccc(F)c(OCCc4ccc(C(=O)O)cc4)c3c(=O)[nH]2)ccc1F | 0.59 | > 20 | 
CCc1cccc(C(C)NC(=O)c2nc3cccc(COCc4ccc(C(=O)O)cc4)c3c(=O)[nH]2)c1 (stereo not drawn) | 5.94 | > 20 | 
CCN(CC)CCCC(C)Nc1ccnc2cc(Cl)ccc12 (stereo not drawn) [CHLOROQUINE] |  |  | IC50 (Plasmodium falciparum [8]): 0.01 µM; IC50 (Plasmodium falciparum [9]): 0.067 µM; IC50 (Plasmodium falciparum [10]): 0.16 µM
CCc1cccc(CNC(=O)c2nc3ccc(Br)c(COCc4ccc(C(=O)O)cc4)c3c(=O)[nH]2)c1 | > 20 | > 20 | 
CCc1ccnc(CNC(=O)c2nc3cccc(COCc4ccc(C(=O)O)cc4)c3c(=O)[nH]2)c1 | 0.89 | > 20 | 

SMILES | IC50 (Plasmodium falciparum [1]) [µM] | CC50 at 72 h [2] [µM] | further results
CCc1cccc(CNC(=O)c2nc3ccc(F)c(COCc4ccc(C(=O)O)cc4)c3c(=O)[nH]2)c1 | 4.46 | > 20 | 
CCc1ccc(CNC(=O)c2nc3ccc(F)c(OCCc4ccc(C(=O)O)cc4)c3c(=O)[nH]2)cc1 | 1.16 | > 20 | 
COc1cccc(CNC(=O)c2nc3ccc(F)c(OCCc4ccc(C(=O)O)cc4)c3c(=O)[nH]2)c1 | 2.38 | > 20 | 
O=C(O)c1ccc(CCOc2c(F)ccc3nc(C(=O)NCC4CCCCC4)[nH]c(=O)c23)cc1 | > 20 | > 20 | CLH [7]: 7 uL/ml.millig; Papp A→B at 2 h, 20 µM [3]: 32 ×10⁻⁶ cm/s; CLH [4]: 62 uL/ml.millig; CLH [5]: 740 uL/ml.millig; solubility kinetic [6]: < 1.6 µg/mL
O=C(O)c1ccc(COCc2cccc3nc(C(=O)NCc4ccccc4)[nH]c(=O)c23)cc1 | 0.28 | > 20 | 
CCc1cccc(CNC(=O)c2nc3cccc(COc4ccc(C(=O)O)cc4)c3c(=O)[nH]2)c1 | > 20 | > 20 | 
O=C(O)c1ccc(COCc2cccc3nc(C(=O)NCc4cccc(C(F)(F)F)c4)[nH]c(=O)c23)cc1 | 0.41 | > 20 | CLH [7]: 7 uL/ml.millig; CLH [5]: 42 uL/ml.millig
CCc1cccc(CNC(=O)c2nc3cccc(CSCc4ccc(C(=O)O)cc4)c3c(=O)[nH]2)c1 | 5.54 | > 20 | 
COc1cccc(CNC(=O)c2nc3ccc(F)c(OCCc4ccc(N)cc4)c3c(=O)[nH]2)c1 | > 20 | > 20 | 
CCc1cccc(CNC(=O)c2nc3ccc(OC)c(COCc4ccc(C(=O)O)cc4)c3c(=O)[nH]2)c1 | > 20 | > 20 | 
CCc1cccc(CNC(=O)c2nc3c(F)ccc(COCc4ccc(C(=O)O)cc4)c3c(=O)[nH]2)c1 | 0.054 | > 20 | 
CCc1cccc(CNC(=O)c2nc3cc(COCc4ccc(C(=O)O)cc4)ccc3c(=O)[nH]2)c1 | > 20 | > 20 | 
COc1cccc(CNC(=O)c2nc3cccc(COCc4ccc(C(=O)O)cc4)c3c(=O)[nH]2)c1 | 0.18 | > 20 | 
CCc1ccc(CNC(=O)c2nc3cccc(COCc4ccc(C(=O)O)cc4)c3c(=O)[nH]2)cc1 | 0.073 | > 20 | 
CCc1cccc(CNC(=O)c2nc3cccc(COCc4ccc(C(N)=O)cc4)c3c(=O)[nH]2)c1 | 0.31 | > 20 | CLH [7]: 83 uL/ml.millig; CLH [5]: 636 uL/ml.millig; solubility kinetic [6]: < 3.1 µg/mL
C[C@H]1[C@H](OC(=O)CCC(=O)O)O[C@@H]2O[C@@]3(C)CC[C@H]4[C@H](C)CC[C@@H]1[C@@]24OO3 [ARTESUNATE] | 0.0006 |  | IC50 (Plasmodium falciparum [11]): 0.006 µM; IC50 (Plasmodium falciparum [8]): 0.006 µM; IC50 (Plasmodium falciparum [9]): 0.002 µM; IC50 (Plasmodium falciparum [12]): 0.004 µM; IC50 (Plasmodium falciparum [10]): 0.004 µM; IC50 (Plasmodium falciparum [13]): 0.003 µM
CCc1cccc(C(C)NC(=O)c2nc3ccc(F)c(OCCc4ccc(C(=O)O)cc4)c3c(=O)[nH]2)c1 (stereo not drawn) | 5.13 | > 20 | 
CCc1cccc(CNC(=O)c2nc3ccc(F)c(COc4ccc(C(=O)O)cc4)c3c(=O)[nH]2)c1 | 6.97 | > 20 | 
CCc1cccc(CNC(=O)c2nc3c(OC)ccc(COCc4ccc(C(=O)O)cc4)c3c(=O)[nH]2)c1 | 1.89 | > 20 | 
CCc1cccc(CNC(=O)c2nc3ccc(COCc4ccc(C(=O)O)cc4)cc3c(=O)[nH]2)c1 | 1.62 | > 20 | 
CCc1cccc(CNC(=O)c2nc3c(COCc4ccc(C(=O)O)cc4)cccc3c(=O)[nH]2)c1 | > 20 | > 20 | 
CCc1cccc(CNC(=O)c2nc3ccc(Cl)c(COCc4ccc(C(=O)O)cc4)c3c(=O)[nH]2)c1 | > 20 | > 20 | 
